The values that follow come from paper PMC5900965 (Clinical Pharmacology in Drug Development, 2017).

“And” between values parts separate entries of the source, which are not always exact repeats. Identical values can stand only once.

Data set [1] concerns the target T1, CYP3A (Homo sapiens, UniProt P08684). Nature of the data set: clinical. The note with it: in vivo; for Tmax: Tmax of midazolam, median (range).
Data set [2] can be described thus: Phase 1 study safety and tolerability. Type of data set: in vivo, human.
In another data set the target is CYP2C9 (Homo sapiens, UniProt P11712). The data set is described as follows: Reversible inhibition of CYP2C9 in pooled human liver microsomes. Type of data set: in vitro ADME. A general note: Microsomes from liver hold many membrane-bound enzymes, among them those of drug oxidation.
Data set [3] addresses T2, CYP2D6 (Homo sapiens, UniProt P10635). Nature of the data set: Reversible inhibition of CYP2D6 in pooled human liver microsomes. Type of data set: in vitro ADME.
A short description of data set [4]: Clinical plasma exposure after oral PF-04171327. It counts as in vivo, human. Conditions: 25‐mg steady‐state administration of PF‐04171327.
In data set [5] the target is T3, CYP1A2 (Homo sapiens, UniProt P05177).
T3 sequence (P05177 1-516): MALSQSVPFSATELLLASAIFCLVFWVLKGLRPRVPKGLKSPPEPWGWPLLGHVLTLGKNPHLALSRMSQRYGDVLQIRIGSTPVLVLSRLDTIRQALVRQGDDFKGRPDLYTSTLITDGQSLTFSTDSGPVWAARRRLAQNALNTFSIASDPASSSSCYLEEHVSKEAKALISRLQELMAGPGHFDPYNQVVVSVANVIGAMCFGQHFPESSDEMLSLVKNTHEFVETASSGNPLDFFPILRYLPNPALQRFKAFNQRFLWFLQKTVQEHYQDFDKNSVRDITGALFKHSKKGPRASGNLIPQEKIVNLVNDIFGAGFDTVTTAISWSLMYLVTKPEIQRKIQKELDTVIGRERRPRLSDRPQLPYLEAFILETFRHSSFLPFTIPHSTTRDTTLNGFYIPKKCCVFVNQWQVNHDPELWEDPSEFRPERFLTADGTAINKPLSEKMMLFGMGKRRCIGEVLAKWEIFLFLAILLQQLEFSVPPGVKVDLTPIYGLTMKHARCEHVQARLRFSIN
Nature of the data set: biochemical. Type of data set: in vitro ADME.

For data set [6] the following is noted: at 0.76 mg/mL microsomal protein; ref data on file; cited from earlier work.
The conditions of data set [7]: cited from earlier work.
The target of a further data set is CYP2C19 (Homo sapiens, UniProt P33261). The data set is described as follows: Reversible inhibition of CYP2C19 in pooled human liver microsomes. It counts as in vitro ADME.
A further data set concerns CYP3A4 mRNA. The data set is described as follows: Induction of CYP3A mRNA in cryopreserved human hepatocytes. Type of data set: in vitro ADME. Conditions: for Estimated Emax (Fold Induction): highest fold induction observed.
Data set [8] has as its system CYP2C8, CYP2C9, CYP2D6 and CYP3A (range over these CYPs). Nature of the data set: Reversible CYP inhibition panel in human liver microsomes. It counts as in vitro ADME. The note with it: pooled human liver microsomes.
The target of data set [9] is T1, CYP3A. Nature of the data set: Reversible inhibition of CYP3A in pooled human liver microsomes. Type of data set: in vitro ADME.
In a further data set the test system is CYP3A4. Nature of the data set: Induction of CYP3A4 enzyme activity in cryopreserved human hepatocytes. Type of data set: in vitro ADME. Conditions: 72 hours, positive defined as ≥2‐fold. The gist of the method:
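Cryopreserved human hepatocytes from several lots, in collagen-coated wells, were exposed for 72 h to test compound (0.5–100 or 0.5–60 μM), vehicle, or rifampin (25 or 10 μM). After washing, testosterone (250 μM) or midazolam (30 μM) was added. 6β-Hydroxytestosterone was measured by HPLC-UV and 1′-hydroxymidazolam by LC-MS/MS. A ≥2-fold rise counted as positive. EC50 and Emax were fitted to the concentration–fold-induction curves.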

Data set [10] has as its target T2, CYP2D6. Nature of the data set: Time-dependent inhibition of CYP2D6 in pooled human liver microsomes. It counts as in vitro ADME.
The next data set has as its system CYP3A4/5. The data set is described as follows: Time-dependent inhibition of CYP3A in pooled human liver microsomes. Type of data set: in vitro ADME.
Another data set addresses T4, CYP2B6 (Homo sapiens, UniProt P20813).
T4 sequence (P20813 1-491): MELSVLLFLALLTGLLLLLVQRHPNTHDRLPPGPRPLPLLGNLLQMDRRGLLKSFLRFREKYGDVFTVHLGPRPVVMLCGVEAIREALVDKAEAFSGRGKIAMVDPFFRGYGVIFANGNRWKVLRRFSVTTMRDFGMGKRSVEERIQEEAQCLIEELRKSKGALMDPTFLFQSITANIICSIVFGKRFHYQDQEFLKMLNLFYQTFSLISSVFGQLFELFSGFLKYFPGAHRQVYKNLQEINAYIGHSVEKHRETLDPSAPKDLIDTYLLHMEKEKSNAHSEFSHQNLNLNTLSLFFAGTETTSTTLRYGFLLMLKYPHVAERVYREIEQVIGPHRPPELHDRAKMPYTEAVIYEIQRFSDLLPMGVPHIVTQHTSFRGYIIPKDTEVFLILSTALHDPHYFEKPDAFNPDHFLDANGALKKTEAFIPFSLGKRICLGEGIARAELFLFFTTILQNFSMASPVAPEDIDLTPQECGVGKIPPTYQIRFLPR
The data set is described as follows: Reversible inhibition of CYP2B6 in pooled human liver microsomes. Type of data set: in vitro ADME.

Another data set addresses T5, CYP2C8 (Homo sapiens, UniProt P10632).
T5 sequence (P10632 1-490): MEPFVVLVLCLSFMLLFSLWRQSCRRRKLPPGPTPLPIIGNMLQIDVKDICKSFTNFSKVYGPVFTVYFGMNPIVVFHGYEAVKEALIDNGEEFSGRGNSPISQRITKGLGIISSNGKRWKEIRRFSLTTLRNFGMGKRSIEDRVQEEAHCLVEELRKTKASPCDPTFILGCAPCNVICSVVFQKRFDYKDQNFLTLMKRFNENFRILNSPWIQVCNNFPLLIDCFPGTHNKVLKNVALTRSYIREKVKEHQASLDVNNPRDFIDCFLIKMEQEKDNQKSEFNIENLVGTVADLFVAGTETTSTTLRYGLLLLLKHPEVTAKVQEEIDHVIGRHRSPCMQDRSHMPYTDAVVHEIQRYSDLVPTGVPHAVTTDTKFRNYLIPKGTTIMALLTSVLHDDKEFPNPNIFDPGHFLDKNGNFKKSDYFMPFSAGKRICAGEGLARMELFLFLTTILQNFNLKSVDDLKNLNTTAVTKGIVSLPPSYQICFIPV
Nature of the data set: Reversible inhibition of CYP2C8 in pooled human liver microsomes. Type of data set: in vitro ADME.

Data set [11] concerns CYP1A2. Type of data set: in vitro ADME. The note with it: human hepatocytes, 72 hours; data not shown.
For data set [12] the following is noted: 10 and 25 mg; patients with RA; week 8; cited from earlier work.

T1 sequence (P08684 2-503): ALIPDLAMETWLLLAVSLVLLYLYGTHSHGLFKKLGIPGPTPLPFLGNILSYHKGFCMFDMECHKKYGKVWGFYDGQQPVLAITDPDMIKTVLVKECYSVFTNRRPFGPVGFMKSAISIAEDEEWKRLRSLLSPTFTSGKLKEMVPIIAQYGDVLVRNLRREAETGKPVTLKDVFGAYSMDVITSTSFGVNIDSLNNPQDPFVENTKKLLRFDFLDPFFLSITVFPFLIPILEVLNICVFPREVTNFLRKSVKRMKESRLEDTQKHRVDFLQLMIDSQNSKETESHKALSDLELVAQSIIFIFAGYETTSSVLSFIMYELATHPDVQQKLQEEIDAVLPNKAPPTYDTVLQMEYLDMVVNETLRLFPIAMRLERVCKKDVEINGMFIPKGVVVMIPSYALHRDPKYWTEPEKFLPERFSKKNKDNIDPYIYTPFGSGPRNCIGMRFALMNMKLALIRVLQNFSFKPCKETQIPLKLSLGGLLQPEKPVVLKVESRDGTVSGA
T2 sequence (P10635 whole entry): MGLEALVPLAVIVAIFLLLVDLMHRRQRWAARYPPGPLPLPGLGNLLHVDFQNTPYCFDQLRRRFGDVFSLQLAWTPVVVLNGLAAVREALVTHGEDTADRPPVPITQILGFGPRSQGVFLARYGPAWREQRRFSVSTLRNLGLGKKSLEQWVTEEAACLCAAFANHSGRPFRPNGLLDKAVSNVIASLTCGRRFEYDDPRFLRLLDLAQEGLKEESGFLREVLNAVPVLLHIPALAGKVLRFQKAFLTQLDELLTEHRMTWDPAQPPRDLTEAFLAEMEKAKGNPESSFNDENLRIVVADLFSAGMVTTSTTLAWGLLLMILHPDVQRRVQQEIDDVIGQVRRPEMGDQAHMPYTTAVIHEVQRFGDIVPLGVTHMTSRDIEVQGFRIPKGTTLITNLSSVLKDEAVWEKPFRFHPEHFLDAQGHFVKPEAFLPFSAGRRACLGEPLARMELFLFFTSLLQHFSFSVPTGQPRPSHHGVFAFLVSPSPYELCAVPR
CYP2C9, sequence (P11712 whole entry): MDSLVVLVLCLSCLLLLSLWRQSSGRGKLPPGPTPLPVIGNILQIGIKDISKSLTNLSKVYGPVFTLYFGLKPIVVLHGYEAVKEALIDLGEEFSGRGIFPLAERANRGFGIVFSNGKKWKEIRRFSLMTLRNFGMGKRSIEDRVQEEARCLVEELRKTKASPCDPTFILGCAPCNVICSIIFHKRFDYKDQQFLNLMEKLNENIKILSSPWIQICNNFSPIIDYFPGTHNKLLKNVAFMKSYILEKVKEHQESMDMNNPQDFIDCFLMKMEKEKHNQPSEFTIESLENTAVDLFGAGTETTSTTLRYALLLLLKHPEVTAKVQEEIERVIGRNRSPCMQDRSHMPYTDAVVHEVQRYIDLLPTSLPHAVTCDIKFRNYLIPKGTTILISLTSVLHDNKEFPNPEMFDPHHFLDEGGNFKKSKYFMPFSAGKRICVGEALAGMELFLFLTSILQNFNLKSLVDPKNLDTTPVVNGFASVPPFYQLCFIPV
CYP2C19, sequence (P33261 whole entry): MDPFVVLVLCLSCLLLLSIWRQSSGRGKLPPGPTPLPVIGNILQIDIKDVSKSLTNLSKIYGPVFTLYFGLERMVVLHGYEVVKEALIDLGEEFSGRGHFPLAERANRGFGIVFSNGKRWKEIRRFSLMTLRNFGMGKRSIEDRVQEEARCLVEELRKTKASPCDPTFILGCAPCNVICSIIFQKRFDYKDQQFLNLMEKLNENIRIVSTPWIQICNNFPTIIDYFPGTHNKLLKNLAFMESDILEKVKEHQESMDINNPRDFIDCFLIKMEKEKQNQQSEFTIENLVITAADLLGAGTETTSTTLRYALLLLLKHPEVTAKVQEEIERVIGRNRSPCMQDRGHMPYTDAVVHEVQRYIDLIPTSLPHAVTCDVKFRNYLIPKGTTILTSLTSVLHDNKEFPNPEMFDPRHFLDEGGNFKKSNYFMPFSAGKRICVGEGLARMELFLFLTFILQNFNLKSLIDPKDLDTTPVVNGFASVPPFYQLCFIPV

A word on the AUC(0-inf): it is total exposure, with the tail of the curve extrapolated. The AUC(0-t) is the area under the concentration-time curve up to a stated or last time point. The low end stands for low exposure, the high end for high exposure. Broadly, the Cmax is the peak of the concentration-time curve. For orientation: half-life means the time needed for the level to fall by half in the phase considered. Read a low half-life as fast loss. Broadly, the Tmax is the time at which the peak concentration occurs. Take `Cc1ncc2n1-c1ccc(Cl)cc1C(c1ccccc1F)=NC2` [Midazolam, midazolam]: at CYP3A [1], the AUC(0-inf) was 20.3 ng·h/mL, the AUC(0-t) worked out at 19.8 ng·h/mL, the Cmax amounted to 7.2 ng/mL and the half-life is 200 min. In addition, on CYP3A [1], the time to peak (Tmax) was around 30 min. Further, at CYP3A [1] (po, 2 mg), the AUC(0-inf) turned out to be 21.2 ng·h/mL, the AUC(0-t) was determined as 20.5 ng·h/mL, the highest concentration (Cmax) is 8.03 ng/mL and the half-life is 232 min. Moreover, at CYP3A [1] (po, 2 mg), the time of peak concentration (Tmax) was around 30 min. Further, the “Treatment‐emergent AEs” value in data set [2] (midazolam 2 mg only, 12 healthy volunteers) is listed as “No TEAEs were reported”.

As a reminder, the IC50 is the concentration needed to halve the response being measured. A word on the kinact/KI: it is the maximal inactivation rate divided by the concentration that gives half of it. Consider `Cc1ncccc1NC(=O)c1ccc2c(c1)CC[C@@H]1C[C@@](O)(C(F)(F)F)CC[C@@]21Cc1ccccc1` [PF‐00251802, dagrocorat], for which the IC50 is 1800 nM against CYP2C9; 570 nM against CYP2D6 [3]; above 30 µM at CYP1A2 [5]; above 30 µM against CYP2C19; 480 to 4600 nM in data set [8]; 1300 nM against CYP3A [9] (probe felodipine (oxidation)). The IC50 is 4600 nM against CYP3A [9] (probe midazolam (1′-hydroxylation)), 1000 nM on CYP3A [9] (probe testosterone (6β-hydroxylation)), above 30 µM at CYP2B6 and 480 nM on CYP2C8. The “Unbound Cmax” value in [4] is “approximately 2.1 ng/mL and ~4.2 nM”. The “Fraction unbound in microsomes” value in data set [6] was “approximately 0.22”. Moreover, in data set [7] (25‐mg steady‐state administration of PF‐04171327, ref Miyoshi et al 11, Weatherley et al 22, unpublished data), the “Estimated total Cmax” value is given as “approximately 300 ng/mL”. In addition, in [7] (multiple‐dose study of PF‐04171327 in healthy volunteers), the “Time to achieve apparent steady‐state concentrations” value is 12 days. In addition, in data set [7] (read-out: Estimated total Cmax, 25‐mg steady‐state administration of PF‐04171327, ref Miyoshi et al 11, Weatherley et al 22, unpublished data), the peak concentration (Cmax) was around 610 nM. The “Estimated Emax (Fold Induction)” value is on record as 13 Fold Induction in the data set on CYP3A4 mRNA (Lot 1, expt 1); 4.7 Fold Induction in the data set on CYP3A4 mRNA (Lot 1, expt 2); 40 Fold Induction with CYP3A4 mRNA (Lot 2, expt 1); 22 Fold Induction in the data set on CYP3A4 mRNA (Lot 2, expt 2). For the same compound, the “Induction of CYP3A4 mRNA” value in the data set on CYP3A4 mRNA (all lots tested, positive defined as ≥4‐fold induction based on mRNA) was “Induction of CYP3A4 mRNA was observed”. Moreover, the “Induction of CYP3A4 enzyme activity” value in the data set on CYP3A4 is “not observed”. The compound further gave a Ki at CYP2D6 [10] of 570 nM. Moreover, the inactivation efficiency (kinact/KI) at CYP2D6 [10] (dextromethorphan) came out at 22 mL/min/µmol; in the data set with CYP3A4/5 (midazolam, slope of kobs versus [I] curve), 72 mL/min/µmol. For the same compound, the “Concentrations at which time‐dependent inhibition of CYP2D6 was shown” value at CYP2D6 [10] (dextromethorphan as probe substrate) is at least 0.6 µM. Besides, the “Concentrations at which time‐dependent inhibition of CYP3A was shown” value in the data set on CYP3A4/5 (midazolam as marker substrate) is at least 0.08 µM. For the same compound, the “Induction of CYP1A2 enzyme activity” value in the data set on CYP1A2 [11] was “No induction”.

As for `Cc1ncccc1NC(=O)c1ccc2c(c1)CC[C@@H]1C[C@@](OP(=O)(O)O)(C(F)(F)F)CC[C@@]21Cc1ccccc1` [PF‐04171327, fosdagrocorat], in [7] (single or multiple ascending‐dose phase 1 studies, lower limit of quantification 0.5 ng/mL, ref Pfizer, unpublished data), the “Detection in systemic circulation” value is given as “not detected”. For the same compound, the SAEs or deaths entry in data set [2] (coadministration of PF‐04171327 and midazolam) is on record as “No SAEs or deaths were reported”. Also, in data set [12], the “Efficacy in improving signs and symptoms of RA” value was “superior efficacy relative to placebo and comparable efficacy relative to prednisone”.
